IDH1 R132H inh: inhibitors of human IDH1 R132H | O75874 | IDH1 R132H reductase, diaphorase/resazurin fluorescence, 60 min | inhibition, % at 10 µM | 70,000 tested, 0.18% active; in the data active means inhibition above about 34%;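 further: 0% = DMSO and 100% = no enzyme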
T cruzi growth-1: blocks T. cruzi growth in NIH3T3 culture; T. cruzi beta-gal in NIH3T3, GalScreen luminescence, 90 h; inhibition, % at 8.34 µM; 77,000 tested, 5.9% active;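 active means mean inhibition above about 93%, with at least 55% of replicates each passing it, limit read from the data, passing the limit was not always enough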
GASC1 inh: KDM4C (human) demethylase inhibition. Q9H3R0. GST-KDM4C 2-372, H3K9me3 peptide, LANCE TR-FRET. inhibition, % at 12.5 µM. 96,000 tested, 0.15% active. AID 720574;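 active means mean replicate inhibition above about 25%, with at least 55% of replicates also reaching it, limit read from the data, passing the limit was not always enough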
Target sequence (Q9H3R0 2-372 limits assumed): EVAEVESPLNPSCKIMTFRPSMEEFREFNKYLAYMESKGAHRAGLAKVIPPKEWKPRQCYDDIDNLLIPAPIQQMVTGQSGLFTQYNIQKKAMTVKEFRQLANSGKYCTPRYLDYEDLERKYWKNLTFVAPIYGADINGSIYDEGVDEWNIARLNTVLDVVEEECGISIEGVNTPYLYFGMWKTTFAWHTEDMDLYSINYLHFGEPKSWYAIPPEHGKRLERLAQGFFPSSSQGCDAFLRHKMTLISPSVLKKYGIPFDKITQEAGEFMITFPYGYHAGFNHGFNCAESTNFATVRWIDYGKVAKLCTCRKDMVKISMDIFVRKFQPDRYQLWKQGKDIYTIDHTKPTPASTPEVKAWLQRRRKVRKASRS
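System – N-terminal GST-fused human GASC-1 (KDM4C) fragment, residues 2-372 · Input – enzyme final amount 10 nM · Technique – LANCE TR-FRET, Eu antibody, ULight-streptavidin, EDTA, ex 340 nm, em 618/671 nm · Medium – HEPES buffer, pH 7.5, plus ascorbate · Incubation – enzyme reaction 30 min, then detection 60 min, both room temperature · Reagent – H3K9me3 peptide with Fe(II)/2OG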
T cruzi growth-2: inhibitors of T. cruzi proliferation | inhibition, % at 8.35 µM | T. cruzi beta-gal in NIH3T3, GalScreen luminescence, 90 h | AID 651739 | shares compounds with T cruzi growth-1 | 5,600 tested, 72% active;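 active means mean replicate inhibition above about 95% and at least 55% of replicates individually reaching it, limit read from the data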
T cruzi growth-3: Trypanosoma cruzi proliferation inhibition | shares compounds with T cruzi growth-1 | T. cruzi beta-gal in NIH3T3, GalScreen luminescence, 90 h | inhibition, % at 2.09 µM | 5,600 tested, 21% active | AID 651740;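 active means mean inhibition above about 95%, with at least 55% of replicates also reaching it, limit read from the data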;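 further: plate controls were neutral control median for no effect and positive control median for full effect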
3T3 cytotox: NIH/3T3 (mouse) viability loss | cytotoxicity (signal decrease), % at 8.35 µM | 5,600 tested, 14% active | NIH/3T3 viability, CellTiter-Glo ATP luminescence, 90 h | shares compounds with T cruzi growth-1 | AID 651742;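 active means mean signal decrease across replicates above about 35% based on untreated-well scatter, with enough replicates individually passing, limit read from the data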;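 further: 0% = median of neutral control wells and 100% = median of positive control wells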
NIH3T3 tox 2: NIH/3T3 (mouse) viability loss | NIH/3T3 viability, CellTiter-Glo ATP luminescence, 90 h | 5,600 tested, 56% active | shares compounds with T cruzi growth-1 | AID 651744 | inhibition, % at 24.9 µM;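 active means mean loss of cell viability signal at or above a set limit, and enough replicates individually reaching it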;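 further: 0% = median of neutral control wells and 100% = median of positive control wells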
* marks the source's active call; other numbers are inactive results; ? = inconclusive; · = not tested or not shown; ! = not confirmed by another sample. The full list was thinned out, with hits kept by preference.

SMILES	IDH1 R132H inh	T cruzi growth-1	GASC1 inh	T cruzi growth-2	T cruzi growth-3	3T3 cytotox	NIH3T3 tox 2
CCC(=O)NC[C@H]1[C@H](c2ccc(-c3ccccc3)cc2)[C@H](CO)N1C(=O)C1CC1	·	74.1	-1.1	·	·	·	·
COCCNC(=O)C[C@H]1C[C@@H]2c3cc(NC(=O)c4ccc5c(c4)OCO5)ccc3O[C@@H]2[C@@H](CO)O1	-2.9	·	1.1	·	·	·	·
CCC(=O)N1CCCCN2[C@@H](CO)[C@H](c3ccc(/C=C/c4ccccc4)cc3)[C@@H]2C1	·	115.8*	-0.8	106.0*	37.4	42.8*	104.5*
CN(C)CC(=O)N1[C@H](C#N)[C@@H](c2ccc(C#CC3CC3)cc2)[C@@H]1CO	·	83.9	0.4	·	·	·	·
O=C(c1ccccc1)N1CC[C@@H]2[C@H](CO)Nc3ccc(-c4ccccc4F)cc3[C@@H]21	·	102.8*	-1.7	107.6*	87.9	11.0	25.7*
Cc1ccc(S(=O)(=O)N(C)C[C@H]2OCCCC[C@H](C)Oc3ccc(NC(=O)Nc4ccc5c(c4)OCO5)cc3C(=O)N([C@@H](C)CO)C[C@@H]2C)cc1	1.7	·	0.8	·	·	·	·
C[C@H](CO)N1C[C@H](C)[C@@H](CN(C)C(=O)C2CCCCC2)OCCCC[C@H](C)Oc2ccc(NC(=O)Nc3cccc4ccccc34)cc2C1=O	·	118.9*	0.0	88.3	48.7	-11.7	?
CC(C)NC(=O)N(C)C[C@@H]1Oc2cc(C#Cc3ccc(F)cc3)ccc2S(=O)(=O)N([C@H](C)CO)C[C@@H]1C	-4.4	110.9*	-0.3	97.3*	?	10.8	10.4
C[C@@H]1CCCCO[C@@H](CN(C)Cc2ccncc2)[C@@H](C)CN([C@H](C)CO)C(=O)c2cc(NC(=O)CCC(F)(F)F)ccc2O1	7.5	-26.3	-1.4	·	·	·	·
O=C(C1CCOCC1)N1CC2(C1)[C@H](c1ccccc1)[C@H](CO)N2CCC(F)(F)F	·	·	-1.1	·	·	·	·
C[C@H]1CN([C@@H](C)CO)C(=O)CCCn2cc(nn2)CO[C@H]1CN(C)C(=O)Oc1ccccc1	2.7	6.7	-0.4	·	·	·	·
C/C=C/c1cnc2c(c1)C(=O)N([C@H](C)CO)C[C@H](C)[C@H](CN(C)C(=O)CN1CCOCC1)O2	1.1	5.9	14.0	·	·	·	·
COc1ccc(CN(C)C[C@H]2Oc3ccc(NS(=O)(=O)c4ccc(Cl)cc4)cc3CC(=O)N([C@H](C)CO)C[C@H]2C)cc1	0.3	86.1	-0.6	·	·	·	·
N#C[C@H]1[C@@H](c2ccc(C#CC3CC3)cc2)[C@H](CO)N1C(=O)c1cccc(F)c1	·	94.3	1.7	·	·	·	·
C[C@@H]1CN([C@H](C)CO)C(=O)Cc2cc(NC(=O)c3ccncc3)ccc2O[C@@H]1CN(C)C(=O)Nc1ccc2c(c1)OCO2	·	14.5	0.0	·	·	·	·
CCCNC(=O)Nc1ccc2c(c1)OC[C@H](C)N(Cc1ccccc1)C[C@@H](C)[C@H](OC)CN(C)C2=O	-0.4	67.1	1.4	·	·	·	·
CN(C)C(=O)c1cccc(-c2ccc3c(c2)[C@@H]2[C@@H](CCN2C(=O)c2ccc4c(c2)OCO4)[C@@H](CO)N3)c1	·	30.3	0.6	·	·	·	·
COc1ccc(CN(C)C[C@H]2Oc3ccc(NS(=O)(=O)c4ccc(C)cc4)cc3CC(=O)N([C@@H](C)CO)C[C@@H]2C)cc1	-1.2	104.5*	5.2	110.4*	7.9	4.4	3.9
C[C@@H]1CCCCO[C@H](CN(C)C(=O)NC2CCCCC2)[C@@H](C)CN([C@H](C)CO)C(=O)c2cc(NC(=O)CCCCCC(=O)Nc3ccccc3N)ccc2O1	0.5	47.8	-1.5	·	·	·	·
CCCC#Cc1ccc2c(c1)O[C@H](CN(C)Cc1ccncc1)[C@H](C)CN([C@@H](C)CO)S2(=O)=O	17.4	118.1*	-2.6	89.9	65.4	?	41.0*
COc1ccc(S(=O)(=O)N(C)C[C@H]2Oc3c(NC(=O)C4CC4)cccc3C(=O)N([C@@H](C)CO)C[C@@H]2C)cc1	2.0	-3.7	0.2	·	·	·	·
C[C@H]1CCCCO[C@@H](CN(C)CC2CCCCC2)[C@@H](C)CN([C@@H](C)CO)C(=O)c2cc(NC(=O)Nc3ccc4c(c3)OCO4)ccc2O1	·	98.5*	2.3	?	109.5*	41.1*	106.5*
COc1ccc(S(=O)(=O)N2CCCCN3[C@H](C2)[C@@H](c2ccc(C#CC4CC4)cc2)[C@@H]3CO)cc1	·	106.8*	-0.4	99.6*	107.6*	37.8*	76.7*
C[C@@H]1CCCCO[C@H](CN(C)C(=O)C2CCCCC2)[C@H](C)CN([C@@H](C)CO)C(=O)c2cc(NC(=O)CCCCCC(=O)Nc3ccccc3N)ccc2O1	·	102.3	-0.2	·	·	·	·
C[C@H](CO)N1C[C@H](C)[C@@H](CN(C)CC2CCCC2)Oc2cc(C3=CCCCC3)ccc2S1(=O)=O	0.4	105.9*	-1.5	97.3*	76.8	13.5	103.4*

From PubChem
